Data reported in ChEMBL document CHEMBL1152947, “9,11-Secosterols with antiproliferative activity from the gorgonian Eunicella cavolini” (Bioorg Med Chem, 2009).

Columns and labels:
MCF7 [1] = test: Growth inhibition of human MCF7 cells at 10 uM after 4 days by MTT assay in presence of 5% heat-inactivated fetal bovine serum treated with dextran-coated charcoal and 17-beta-estradiol relative to ICI-182780; type: functional; details: MCF7, 96 h, read-out: GI
Procedure, shortened: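 MCF-7 cells in MEM with 5% dextran-coated-charcoal-treated heat-inactivated FBS plus 1 nM 17β-estradiol were exposed for four days to test compound (10 µM), ICI 182,780 (1 µM) or vehicle. MTT absorbance was read at 550 nm. Effect was calculated as (OD vehicle − OD test) × 100 / (OD vehicle − OD ICI 182,780). Values are mean ± SEM of at least three assays.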

LNCaP [2] = test: Growth inhibition of human LNCAP cells after 4 days by MTT assay in presence of 10% fetal bovine serum; type: functional, cell-based; details: 96 h
Procedure, shortened: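 LNCaP cells were cultured in MEM with 10% FBS in 96-well plates against 0.1% DMSO vehicle. Viable cells were estimated by MTT conversion to formazan, read as absorbance at 550 nm. IC50 was derived from growth inhibition relative to vehicle. Values are mean ± SEM.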

MCF7 [3] = test: Growth inhibition of human MCF7 cells at 10 uM after 4 days by MTT assay in presence of 10% fetal bovine serum relative to control; type: functional; details: MCF7, 96 h, read-out: GI
Procedure, shortened: (§1)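 LNCaP or MCF-7 cells in MEM with 10% FBS were given test compound at 10 µM or 0.1% DMSO vehicle; MCF-7 exposure was four days. MTT read-out at 550 nm. Inhibition was calculated as (OD vehicle − OD test) × 100 / OD vehicle. Values are mean ± SEM, n = 4, ANOVA versus vehicle.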

MCF7 [4] = test: Growth inhibition of human MCF7 cells after 4 days by MTT assay in presence of 5% heat-inactivated fetal bovine serum treated with dextran-coated charcoal and 17-beta-estradiol; type: functional, cell-based; details: MCF7, 96 h
LNCaP [5] = test: Growth inhibition of human LNCAP cells at 10 uM after 4 days by MTT assay in presence of 10% fetal bovine serum relative to control; type: functional; details: 96 h, read-out: GI; procedure, shortened: as §1
MCF7 [6] = test: Growth inhibition of human MCF7 cells at 1 uM after 4 days by MTT assay; type: functional; details: MCF7, 96 h, read-out: GI
MCF7 [7] = test: Cytotoxicity against human MCF7 cells after 4 days by MTT assay; type: functional, cell-based; details: MCF7, 96 h
Procedure, shortened: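 MCF-7 cells in minimal essential medium, with either 10% FBS or 5% dextran-charcoal-treated FBS plus 1 nM 17β-estradiol, were exposed to secosterols for four days. Vehicle was 0.1% DMSO. Read-out was MTT formazan absorbance at 550 nm, expressed as % of vehicle. IC50 was derived from growth inhibition, mean ± SEM of ≥3 independent assays.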

LNCaP [8] = test: Growth inhibition of human LNCAP cells at 1 uM after 4 days by MTT assay; type: functional; details: 96 h, read-out: GI
LNCaP [9] = test: Cytotoxicity against human LNCAP cells after 4 days by MTT assay; type: functional, cell-based; details: 96 h
Procedure, shortened: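 LNCaP cells grown in minimal essential medium with 10% FBS, exposed to secosterols for four days in 96-well plates, with 0.1% DMSO as vehicle. Viable cells were estimated from MTT conversion to formazan, read at 550 nm. Absorbance was expressed relative to vehicle (100%), and IC50 was taken from growth inhibition, mean ± SEM of ≥3 independent assays.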

HeLa = test: Cytotoxicity against human HeLa cells; type: functional, cell-based
K562 = test: Cytotoxicity against human K562 cells; type: functional, cell-based
MCF7 [10] = test: Growth inhibition of human MCF7 cells after 4 days by MTT assay in presence of 10% fetal bovine serum; type: functional, cell-based; details: MCF7, 96 h

| Compound | IC50 (LNCaP [2]) [µM] | IC50 (MCF7 [4]) [µM] | IC50 (MCF7 [10]) [µM] | inhibition of growth at 10 µM (MCF7 [1]) [%] | inhibition of growth at 10 µM (MCF7 [3]) [%] | inhibition of growth at 10 µM (LNCaP [5]) [%] | inhibition of growth at 1 µM (MCF7 [6]) [%] | IC50 (MCF7 [7]) [µM] | inhibition of growth at 1 µM (LNCaP [8]) [%] | IC50 (LNCaP [9]) [µM] | IC50 (HeLa) [µM] | IC50 (K562) [µM] |
| --- | --- | --- | --- | --- | --- | --- | --- | --- | --- | --- | --- | --- |
| CC(=O)OCC[C@]1(C)[C@@H]([C@H](C)/C=C\C(C)C(C)C)CC[C@H]1C1=C[C@H](O)[C@H]2C[C@@H](O)CC[C@]2(C)C1=O (some centres not stated) | 6.7 | 6 |  | 62 | 27 | 45 |  |  |  |  |  |  |
| C[C@]12CC[C@@H]3c4ccc(O)cc4C[C@@H](CCCCCCCCC[S+]([O-])CCCC(F)(F)C(F)(F)F)[C@H]3[C@@H]1CC[C@@H]2O (some centres not stated) [FULVESTRANT] |  |  |  |  |  |  | 100 | 0.018 | 100 | 0.018 |  |  |
| CC(=O)OCC[C@]1(C)[C@@H]([C@H](C)/C=C/C(C)C)CC[C@H]1C1=C[C@H](O)[C@H]2C[C@@H](O)CC[C@]2(C)C1=O | 7 | 7.4 | 7.6 | 86 | 34 | 76 |  |  |  |  | 7 | 6.5 |

More lines, main results first:

| IC50 (LNCaP [2]) [µM] | IC50 (MCF7 [4]) [µM] | IC50 (MCF7 [10]) [µM] | Compound | inhibition of growth at 10 µM (MCF7 [1]) [%] | inhibition of growth at 10 µM (MCF7 [3]) [%] | inhibition of growth at 10 µM (LNCaP [5]) [%] | inhibition of growth at 1 µM (MCF7 [6]) [%] | IC50 (MCF7 [7]) [µM] | inhibition of growth at 1 µM (LNCaP [8]) [%] | IC50 (LNCaP [9]) [µM] | IC50 (HeLa) [µM] | IC50 (K562) [µM] |
| --- | --- | --- | --- | --- | --- | --- | --- | --- | --- | --- | --- | --- |
|  | 3.8 |  | C=C(CC[C@@H](C)[C@H]1CC[C@@H](C2=C[C@H](O)[C@H]3C[C@@H](O)CC[C@]3(C)C2=O)[C@]1(C)CCOC(C)=O)C(C)C | 50 | ≤ 10 | ≤ 10 |  |  |  |  |  |  |
| 5.4 | 5.4 | 7 | CCC(C)/C=C/[C@@H](C)[C@H]1CC[C@@H](C2=C[C@H](O)[C@H]3C[C@@H](O)CC[C@]3(C)C2=O)[C@]1(C)CCOC(C)=O (some centres not stated) | 90 | 49 | 83 |  |  |  |  |  |  |
